# HSF1 activator: HSF-1 activators, primary screen, NIH3T3-HGL cells, MG132 stress, luminescence, single point. NIH3T3-HGL HSF-1 luciferase reporter, 8 h; 100% = twice DMSO control signal. activation, % at 9 µM. actives 1.7% (n = 300,000). AID 504408, 2011;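 active = mean replicate activation of at least 50% with a set share of replicates each reaching 50%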;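 note: 0% = median of the neutral control wells and 100% = twice that signal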
# core dimer inh: inhibitors of HCV core protein dimerization, primary screen, biochemical, TR-FRET, high-throughput. actives 0.33% (n = 300,000). inhibition, % at 5 µM. TR-FRET GST/Flag-core106 dimerization, 1536-well;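 active = inhibition above the mean of all tested compounds plus 3 SD, set per screening campaign, cut at about 45% in these data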
#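 Assay system: tagged HCV core106 pair (GST and Flag); medium: KF-containing HEPES buffer, pH 7.45, DTT, CHAPS, BSA; also added: Eu donor and XL665 acceptor anti-tag antibodies; dosing: 5 µM single dose; timing: compound-protein-antibody incubation 4 h at 22.5 °C; signal: TR-FRET 671 and 617 nm emission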
# ALR H2O2 inh: inhibitors of human ALR sulfhydryl oxidase, primary screen, biochemical, H2O2 detection, HRP-luminol luminescence, single point; purified ALR, DTT oxidation; actives 3.8% (n = 290,000); inhibition, % (concentration not given with the values); FAD-linked sulfhydryl oxidase ALR (Homo sapiens), P55789; AID 485317, 2010;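 active = mean replicate inhibition above about 79%, with every replicate also reaching it, limit read from the data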
# Target sequence (P55789 whole entry, looked up): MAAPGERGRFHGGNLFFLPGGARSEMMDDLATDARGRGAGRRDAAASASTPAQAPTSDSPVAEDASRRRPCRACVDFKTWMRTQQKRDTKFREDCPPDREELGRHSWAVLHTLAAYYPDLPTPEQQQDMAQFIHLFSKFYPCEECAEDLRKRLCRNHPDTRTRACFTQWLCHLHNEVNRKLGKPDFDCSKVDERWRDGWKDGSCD
# PHOSPHO1 inh: PubChem AID 1565; Phosphoethanolamine/phosphocholine phosphatase (Homo sapiens), Q8TCT1; recombinant PHOSPHO1, absorbance phosphatase assay; inhibition, % at 13.3 µM; actives 1.1% (n = 290,000); in the data active = inhibition above about 60%
# Target sequence (Q8TCT1 whole entry, looked up): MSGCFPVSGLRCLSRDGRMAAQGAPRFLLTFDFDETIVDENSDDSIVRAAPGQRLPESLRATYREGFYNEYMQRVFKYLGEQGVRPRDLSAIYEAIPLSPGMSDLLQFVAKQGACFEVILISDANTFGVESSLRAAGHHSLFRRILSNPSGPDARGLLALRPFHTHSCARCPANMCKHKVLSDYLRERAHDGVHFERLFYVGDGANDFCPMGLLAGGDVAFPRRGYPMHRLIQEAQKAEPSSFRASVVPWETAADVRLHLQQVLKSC
# AI-2 QS mod: Vibrio harveyi AI-2 quorum sensing modulators, primary screen, JMH597 strain, luminescence/OD600 ratio. Vibrio harveyi JMH597 AI-2 luminescence/OD600 ratio, 9 h; stronger effect = lower value; strain lacks LuxN and CqsS sensors; 0 = neutral-control median. activity change, % at 7.5 µM. actives 0.4% (n = 300,000); in the data active = activity change below about -75%, passing the limit was not always enough;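 note: luminescence divided by OD600 gain over 9 h not by final OD600 alone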
# HSF1 inh: HSF1 inhibitors in luciferase reporter cells, primary screen, cell-based, NIH3T3, luminescence | NIH3T3-HGL HSE-luciferase, MG132-induced, luminescence 8 h; stronger effect = lower value | actives 0.77% (n = 300,000) | activity change, negative = inhibition, % at 7.5 µM (by protocol);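 active = more than half of replicate wells show activity change below -50%, luminescence cut by over half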;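 note: luciferase reports HSF-1 transcriptional activity via heat shock element; 0% = median of DMSO wells and -100% = zero luminescence signal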
# Active calls of the source: *; . = no result shown. Sampled rows, rich in hits. Any-hit rate of the full collection: about 6.8%.
SMILES,HSF1 activator,core dimer inh,ALR H2O2 inh,PHOSPHO1 inh,AI-2 QS mod,HSF1 inh
C[C@@H]1C[C@H]2[C@@H]3C[C@H](F)C4=CC(=O)C(Cl)=C[C@]4(C)[C@@]3(F)[C@@H](O)C[C@]2(C)[C@@]1(O)C(=O)CO,-53,4,8,16,15,-50*
CCc1ccc(OCC(=O)NNC(=S)NC(=O)C2CC2)c(Br)c1,.,.,12,-144,-85*,.
O=C(O)c1ccc2c(=O)n3c(nc2c1)/C(=C/c1cccc(Cl)c1Cl)CC3,-6,4,20,38,0,-1
CC1CC(C)CN(C(=O)c2cc3cc(Br)cc(Br)c3o2)C1 (stereo not given),67*,11,-3,6,6,34
COc1ccc(Nc2nc(-c3sc(NC(C)=O)nc3C)cs2)cc1,-2,59*,-24,73*,22,-14
CCOC(=O)c1c(C)[nH]c(C)c1S(=O)(=O)NCc1cc(C)ccc1C,12,2,-2,18,22,5
COc1cc(NC2c3ccccc3C(=O)N2c2cc(C)ccn2)cc(OC)c1OC (stereo not given),40,-14,95*,-4,19,13
COCC(=O)Nc1ccc(C)c(Cl)c1,2,1,.,24,13,-3
Cc1c(C(=O)Nc2ccccn2)oc2ccccc12,41,-3,16,16,17,23
CCOC(=O)Cc1csc(NC(=O)c2sc3nc4ccc(CC)cc4cc3c2N)n1,-64,0,-4,28,26,-54*
O=C(NCC1(N2CCCCC2)CCCCC1)C1CC(=O)N(c2ccc3c(c2)OCCO3)C1 (stereo not given),-16,5,-18,-94,22,-17
COc1ccc(CNC(=O)c2ccc3c(c2)N(C)CCS3)cc1,12,-12,96*,33,17,15
Cc1c(OCC(=O)N[C@@H](Cc2c[nH]c3ccccc23)C(=O)O)ccc2c1oc(=O)c1ccccc12,4,2,-4,34,9,-5
COc1ccc(N2CCN(C(=O)CC3NC4CCCCC4NC3=O)CC2)cc1 (stereo not given),-4,-1,40,-3,19,2
Cc1ccc(-c2nn(Cc3ccccc3)cc2/C=C/C(=O)O)cc1,37,3,3,21,9,6
N#CC1=C(N)OC2=C(CC/C2=C\c2ccccc2)C1c1ccccc1 (stereo not given),9,55*,6,5,0,15
CCc1ccccc1NC(=O)CCc1nc(-c2cccs2)no1,26,-6,-14,-5,30,7
Clc1cccc(-c2nnc(SC/C=C/c3ccccc3)n2Cc2ccco2)c1,0,7,0,21,-6,-1
COc1ccc(C2C(C(=O)c3cccs3)=C(O)C(=O)N2c2nncs2)cc1 (stereo not given),22,1,8,71*,38,1
Cc1cccc(OCc2nnc(SCC(=O)N3CCCCC3)o2)c1,-9,7,-2,45,25,5
CC(C)c1ccc(NC(=O)C(c2ccccc2)N(Cc2ccco2)C(=O)CC2NC(=O)NC2=O)cc1 (stereo not given),1,3,8,7,15,0
COc1cc(C2C(C#N)=C(N)N(N(C)C)C3=C2C(=O)CC(C)(C)C3)ccc1O (stereo not given),-80,8,21,34,18,-76*
Cc1cccc(C)c1NCc1nnc(SCC(=O)Nc2nc(-c3ccccc3)cs2)n1-c1ccccc1,60*,11,.,-3,33,24
O=C(Nc1ccc(Cl)cc1)Nc1csc([N+](=O)[O-])c1,84*,-8,-1,32,-83*,63
CC(C)(C)NC(=O)NC(=O)CSc1ncn[nH]1,-6,-4,.,41,21,-3
SMILES,HSF1 activator,core dimer inh,ALR H2O2 inh,PHOSPHO1 inh,AI-2 QS mod,HSF1 inh
CCCn1nnnc1COc1ccc(C(N)=O)cc1,-4,3,-15,-9,5,7
COc1ccc(C[C@H]2c3cc(O)c(OC)cc3CC[N+]2(C)[O-])cc1O (stereo not given in full),4,-29,95*,31,5,5
O=C1NN(c2cccc(Br)c2)C(=O)/C1=C/c1cccs1,10,-1,3,10,37,4
Cc1ccc(C(=O)ONc2ccc(N=NC(=O)c3ccccc3O)cc2)cc1,26,-3,14,69*,-21,3
Cc1nc2ccccc2c2nc3ccccc3n12,20,11,18,9,28,-8
C/C(=N/NC(=O)CN1CCN(S(=O)(=O)c2ccc(Br)cc2)CC1)c1cccnc1,4,-11,-7,-7,11,0
O=C(O)c1ccccc1C(=O)Nc1n[nH]c(=S)s1,2,-1,54,99*,15,2
O=C(/C=C/c1ccccc1)c1cc(Br)ccc(=O)c1O,91*,8,48,38,17,72
Nc1ccc(OCCCc2c(N)nc(N)nc2N)cc1,-7,-3,99*,34,15,-3
COc1cccc(/C(N)=N/OC(=O)Cc2ccccc2[N+](=O)[O-])c1,4,5,-1,37,16,11
Cc1cc(NC(=S)NC(=O)/C=C/c2ccc(S(=O)(=O)N3CCOCC3)cc2)ccc1Br,100*,20,-4,8,15,85
Cc1cc(C)cc(OCc2nnc(N)s2)c1,17,1,-2,-16,16,8
CCN1C(=O)/C(=C/c2cnn(CC)c2C)SC1=S,-6,2,.,21,21,-4
Clc1cccc(CSC2=NCCCN2)c1,4,0,-1,-5,11,3
COc1ccc2nc(NC(=O)Cn3cnc4c(=O)n(C)c(=O)n(C)c43)sc2c1,5,4,.,24,0,6
CCCOC(=O)C(=O)NNc1ccccc1,-21,0,100*,4,13,-2
C[C@@H]1O[C@@H](OC[C@H]2O[C@@H](Oc3cc(O)c4c(=O)cc(-c5ccc(O)c(O)c5)oc4c3)[C@H](O)[C@@H](O)[C@@H]2O)[C@H](O)[C@H](O)[C@H]1O,.,.,99*,.,.,.
OCC[C@H]1C[C@@H](O)[C@H](O)[C@@]2(OCc3ccccc32)O1,.,-15,.,.,.,.
CC1CCOC(c2coc3ccccc3c2=O)O1 (stereo not given),4,0,3,7,13,11
CCN(CC)CCN1c2ccccc2Sc2ccc3ccccc3c21,-5,-4,98*,50,28,-4
